S1P4 antagonist – human S1P4 receptor antagonism; O95977; S1P4-expressing cells, antagonist mode, reporter read-out; inhibition, % at 4.98 µM; 220,000 tested, 0.26% active; AID 1510; in the data active = inhibition above about 29%;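 note: 0% = wells stimulated with agonist and 100% = vehicle wells without agonist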
Target sequence (O95977 whole entry, looked up): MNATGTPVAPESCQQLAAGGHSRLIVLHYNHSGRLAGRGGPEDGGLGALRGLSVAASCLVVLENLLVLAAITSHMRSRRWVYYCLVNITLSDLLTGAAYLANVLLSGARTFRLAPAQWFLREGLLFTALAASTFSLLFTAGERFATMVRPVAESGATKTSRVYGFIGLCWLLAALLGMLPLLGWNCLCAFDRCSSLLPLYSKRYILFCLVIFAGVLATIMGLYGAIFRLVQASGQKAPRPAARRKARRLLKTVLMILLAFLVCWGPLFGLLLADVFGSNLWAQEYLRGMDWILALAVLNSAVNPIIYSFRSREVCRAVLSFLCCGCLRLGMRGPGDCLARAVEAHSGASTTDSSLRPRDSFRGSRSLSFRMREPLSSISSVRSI
S1P4 ag – human S1P4 receptor agonism | 220,000 tested, 0.35% active | AID 1509 | S1P4-expressing cell line, agonist reporter assay | activation, % at 4.98 µM | O95977; in the data active = activation above about 11%;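 note: 0% = DMSO vehicle and 100% = reference agonist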
NPY Y2 blocker – NPY-Y2 (human) receptor antagonism; 140,000 tested, 0.99% active; inhibition, % at 2.7 µM; NPY-Y2 expressing cells, antagonist mode; AID 793; in the data active = inhibition above about 17%;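 note: 0% = vehicle with agonist challenge and 100% = reference antagonist with challenge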
NPY-Y2 PAM-ag – potentiates or activates human NPY-Y2 receptor. cells expressing NPY-Y2, potentiator/agonist read-out. P49146. 220,000 tested, 0.45% active. activation, % at 3.6 µM; in the data active = activation above about 27%;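 note: cells stimulated with NPY near EC25 plus isoproterenol at EC100; 0% = vehicle plus submaximal agonist and 100% = vehicle plus saturating agonist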
NPY-Y1 PAM-ag – human NPY-Y1 potentiation or agonism, primary screen. 220,000 tested, 0.37% active. NPY-Y1 expressing cells, potentiator/agonist activation. activation, % at 3.6 µM. P25929; in the data active = activation above about 33%, passing the limit was not always enough;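 note: cells stimulated with NPY at EC10 then isoproterenol at EC100; 0% = low agonist plus stimulus and 100% = saturating agonist plus stimulus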
NPY-Y1 antag – antagonists of human neuropeptide Y receptor Y1; 200,000 tested, 1% active; HEK293-CNG Y1 cells, membrane potential fluorescence; NPY at EC95, then isoproterenol; inhibition, % at 3.6 µM; P25929;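 active = inhibition above the campaign mean inhibition of all tested compounds plus 3 SD, cut at about 20% in these data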;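 note: 0% = DMSO wells given NPY plus isoproterenol and 100% = isoproterenol alone without NPY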
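Material: HEK293 Y1/CNG channel cell line | Also added: NPY (25 nM), isoproterenol (1 µM), Ro 20-1724 (25 µM) | Compound: One concentration, 3.6 µM, in 0.4% DMSO | Schedule: 3 h dye uptake, 1 h room-temperature compound, 45 min post-isoproterenol | Signal: Membrane-potential fluorescent dye readout | Read-out: % inhibition of NPY effect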
The depositor's hits bear a star; . = not tested or not shown. Sampled rows, rich in hits. Any-hit rate of the full collection: about 2.4%.

SMILES	S1P4 antagonist	S1P4 ag	NPY Y2 blocker	NPY-Y2 PAM-ag	NPY-Y1 PAM-ag	NPY-Y1 antag
CCC(C)(C)NC(=O)C(c1ccc(C)cc1)N(Cc1ccco1)C(=O)Cn1nnc2ccccc21 (configuration not stated)	-1.7	-2.4	60.6*	-22.3	-122.0	24.6*
N/C(=N\OC(=O)c1ccccc1Cl)c1ccncc1	-0.6	-1.2	.	3.3	-20.2	-1.5
NC(=O)c1cccc(S(=O)(=O)N2CCCCC2)c1	-39.0	0.7	1.3	7.0	5.2	0.2
Cc1sc(N)nc1C12CC3CC(CC(C3)C1)C2	-5.7	4.9	.	35.3*	46.7*	-11.1
Cc1[nH]nc2c1C1(C(=O)N(Cc3ccc(Cl)cc3)c3ccccc31)C(C#N)=C(N)O2 (configuration not stated)	-12.8	-1.0	2.5	6.6	6.5	-4.3
C=CCn1c(O)c(C=Nc2ccc(CN3CCCCC3)cc2)c(=O)[nH]c1=S	-17.6	0.2	.	-8.7	-6.1	.
CCOc1ccc(-c2nnc(SCc3nnc(-c4ccccc4)o3)n2-c2ccccc2F)cc1	20.4	-0.2	19.4*	-13.4	-23.3	26.2*
CCN1CCN(C(=O)NCc2ccccc2)CC1	-8.2	1.7	.	-15.4	-14.9	.
CCc1nc(N2CCN(Cc3ccc4c(c3)OCO4)CC2)c2oc3ccccc3c2n1	3.6	-1.7	20.8*	-44.9	-103.3	26.3*
COC(=O)c1cc(S(=O)(=O)n2nc(C)c(Br)c2C)c(Cl)cc1Cl	-7.8	1.4	3.9	34.5*	52.0*	-6.5
CCc1noc(C)c1C(=O)N1CC(C)OC(C)C1 (configuration not stated)	-2.2	-1.9	-0.9	95.5*	77.9*	-9.9
CCOc1ccc(-n2c(SCc3ccc([N+](=O)[O-])cc3)nnc2-c2ccccc2)cc1	1.2	0.0	149.0*	-15.0	-78.7	66.2*
CCCC(c1nnnn1Cc1ccc(F)cc1)N1CCN(C2CCCCC2)CC1 (configuration not stated)	-4.0	0.7	31.4*	-6.3	-17.1	22.9*
Cc1ccc(-c2cc(C(=O)O)c3ccccc3n2)c(C)c1	-7.9	-0.1	.	-13.8	3.9	.
CC(C)OC(=O)/C(=C\c1ccc2c(c1)c1ccccc1n2C)NC(=O)c1ccccc1	-18.2	-0.5	5.8	-30.1	-46.7	23.3*
Clc1cccc(Nc2nc(-c3cccnc3)cs2)c1	-14.1	2.7	.	29.7*	46.7*	-13.2
O=C1CCC(C(=O)N(Cc2cccs2)C2(C(=O)NC3CCCCC3)CCCCC2)N1 (configuration not stated)	-4.7	0.3	.	-17.0	-2.5	17.2
Nn1cnnc1SCC(=O)Nc1ccc2c(c1)OCO2	7.0	-0.4	.	11.3	11.9	-0.1
CCOC(=O)c1cc(-c2ccco2)nc2c1c(C)nn2CCC#N	5.5	-0.7	10.5	-16.8	-5.9	10.0
Cc1ccc(C)c(N2CCN(c3nc4ccccc4c(=O)n3Cc3ccccc3)CC2)c1	4.6	1.4	28.1*	-5.6	-30.8	30.1*
COc1ccc2c(c1OC)C(=O)N(c1ccc(C)cc1)C2=O	-11.8	-0.7	.	6.5	13.4	-2.7
CCCCC(c1nnnn1C1CCCC1)N1CCN(C2CCCC2)CC1 (configuration not stated)	-8.3	-1.4	45.9*	-27.2	-19.9	30.9*
O=C(Nc1cc(C(=O)N2CCCC2)ccc1N1CCCC1)c1ccccc1F	-14.9	-0.2	1.7	39.4*	44.3*	-8.0
CCOc1ccc(C(=O)NCC2CCCO2)cc1OCC (configuration not stated)	-8.2	2.9	.	-4.7	-5.1	2.5
CCN(CC)CCn1c(=N)n(CCOc2ccccc2)c2ccccc21	-12.3	1.4	34.7*	-12.6	-13.3	29.9*
SMILES	S1P4 antagonist	S1P4 ag	NPY Y2 blocker	NPY-Y2 PAM-ag	NPY-Y1 PAM-ag	NPY-Y1 antag
COc1ccccc1N1CCc2c(C)nc3c(OC)cccc3c21	-7.3	-2.8	7.8	-7.7	-5.4	3.4
O=C(c1ccc(S(=O)(=O)Nc2ccc(F)cc2)cc1)N1CCN(c2ccccn2)CC1	-0.4	1.3	.	8.1	-2.9	-5.0
O=C(NCc1nc(-c2ccc(C(F)(F)F)cc2)no1)Nc1ccc(OC(F)(F)F)cc1	-11.8	-1.1	.	-24.3	4.8	.
COc1cc(NC(=O)c2c(F)cccc2F)c(Cl)cc1Cl	-16.0	1.6	.	4.6	-9.6	6.8
Cc1cc(/C=C(\C#N)C(=O)NCc2cccs2)c(C)[nH]1	4.3	-1.4	.	-10.8	-12.3	0.4
N=c1c2c(ncn1Cc1ccco1)Oc1ccc3ccccc3c1C2c1ccccc1 (configuration not stated)	14.5	1.0	32.5*	5.0	-10.9	39.5*
COc1ccccc1N1CCN(C(=O)CSc2nnc3n2C(C)(C)Cc2ccccc2-3)CC1	-6.9	2.2	1.3	74.9*	95.8*	-10.8
O=C(/C=C/c1cccnc1)/C=C/c1cccnc1	97.7*	0.2	.	-41.6	-32.9	.
Cc1ccc2nc(N3C(=O)C(O)=C(C(=O)c4ccco4)C3c3cccs3)sc2c1 (configuration not stated)	-11.8	2.1	19.0*	-19.9	-31.9	36.8*
Cn1c(=O)c2[nH]c(N=Nc3ccc(N)cc3N)nc2n(C)c1=O	0.1	1.2	.	16.9	0.6	.
COc1ccc(NS(=O)(=O)c2cc(C)ccc2NC(=O)c2cc(C)oc2C)cc1	-8.6	0.2	35.6*	-22.1	-32.8	23.3*
Cc1ccc(OCc2nnc(SCC(=O)c3ccccc3)n2Cc2ccco2)cc1	-28.3	1.8	4.6	-7.3	-26.4	11.0
Fc1ccc(C(c2nnnn2C2CCCC2)N(Cc2ccco2)CC2CCCO2)cc1 (configuration not stated)	-9.2	-3.6	43.2*	4.5	-6.4	31.7*
CCN(CC)CCn1c(=N)n(CC(O)COc2ccccc2)c2ccccc21 (configuration not stated)	14.3	-0.9	.	-43.7	-44.4	.
Cc1ccccc1CSc1ccc(-c2ccc3c(c2)OCO3)nn1	-18.1	1.1	7.2	-5.6	-25.8	10.7
CCN(CC)CCNC(=O)CSc1c2c(nc3cc(Cl)ccc13)CCCC2	3.8	-0.7	.	2.6	7.2	-5.2
Fc1ccc(C(c2nnnn2CCc2ccccc2)N2CCCc3ccccc32)cc1 (configuration not stated)	18.6	-0.6	37.5*	4.6	-6.2	27.4*
COc1cccc(/C=C/C(=O)OCC(=O)Nc2ccc(N3CCOCC3)cc2)c1OC	-10.3	1.6	.	3.4	13.9	3.8
CCN(CC)c1cc(C)c2cc(NC(=O)c3ccccc3OC)ccc2n1	-8.2	1.4	.	-6.6	-9.3	10.5
CCn1cc(NC(=O)CCl)c(C)n1	2.0	-0.6	.	-0.5	-3.4	-3.9
CC1=CC(=O)c2ccccc2C1=O	-11.0	0.5	1.0	1.1	1.6	-2.5
COC(=O)c1ccc(N2CCN(S(=O)(=O)c3ccc4ccccc4c3)CC2)c([N+](=O)[O-])c1	-13.3	-0.9	-1.8	3.2	16.8	-1.9
Cc1cc(-c2nnnn2-c2ccc(F)cc2)no1	6.7	0.4	.	2.8	-13.0	.
